Test results published in ChEMBL document CHEMBL1268892, “Antidotes to anthrax lethal factor intoxication. Part 1: Discovery of potent lethal factor inhibitors with in vivo efficacy” (Bioorg Med Chem Lett, 2010).
Activity calls are given as the source filed them. The calls are words filed in the database; no cut-off is given here.

Target: T1, Lethal factor (Bacillus anthracis, UniProt P15917)
T1 sequence (P15917 whole entry): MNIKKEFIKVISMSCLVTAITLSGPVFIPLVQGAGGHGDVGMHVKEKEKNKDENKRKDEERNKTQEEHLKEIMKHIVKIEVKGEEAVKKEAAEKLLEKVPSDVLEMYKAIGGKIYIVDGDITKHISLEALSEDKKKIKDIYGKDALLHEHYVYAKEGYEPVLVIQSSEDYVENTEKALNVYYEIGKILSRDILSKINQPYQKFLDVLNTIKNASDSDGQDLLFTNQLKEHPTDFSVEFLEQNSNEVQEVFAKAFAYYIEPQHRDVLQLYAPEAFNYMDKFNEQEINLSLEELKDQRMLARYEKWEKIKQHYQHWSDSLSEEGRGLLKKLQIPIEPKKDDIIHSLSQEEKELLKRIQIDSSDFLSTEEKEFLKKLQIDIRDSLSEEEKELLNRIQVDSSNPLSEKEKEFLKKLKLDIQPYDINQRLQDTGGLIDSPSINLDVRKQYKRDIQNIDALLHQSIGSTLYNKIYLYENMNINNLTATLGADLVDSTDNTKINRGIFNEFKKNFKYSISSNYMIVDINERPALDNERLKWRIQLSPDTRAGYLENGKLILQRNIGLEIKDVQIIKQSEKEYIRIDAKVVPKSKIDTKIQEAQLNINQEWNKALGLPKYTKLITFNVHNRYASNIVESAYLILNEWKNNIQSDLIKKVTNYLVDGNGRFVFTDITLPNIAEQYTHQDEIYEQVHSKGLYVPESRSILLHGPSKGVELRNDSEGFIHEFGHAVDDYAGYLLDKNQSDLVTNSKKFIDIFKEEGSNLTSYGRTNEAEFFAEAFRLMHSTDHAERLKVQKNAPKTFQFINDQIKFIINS
Assay: Inhibition of Bacillus anthracis lethal factor assessed as proteolysis using MCA-KKVYPYPME-Dap(Dnp)-NH2 peptide substrate by FRET assay
Conditions: not given
How it was run: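 Purified LF at 0.5 nM final with 40 μM peptide substrate in 20 mM HEPES pH 7.4, 0.1% Tween-20, 0.5 mg/mL BSA. The reaction was started by adding enzyme and incubated 4 h at 23°C to reach a steady-state rate. Cleavage was read as fluorescence increase (λex 324 nm, λem 395 nm). Ki was fitted to the tight-binding equation. Values are means of three experiments.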
`CO[C@H](C[C@H](CCN1CCCC1)C(=O)NO)c1ccc(F)cc1` showed a Ki of 122 nM.
Work on `Cc1cc(S(=O)(=O)NCCCC[C@@H](Nc2cc(C)c(F)c(C)c2)C(=O)NO)ccc1F` yielded a Ki of 3.1 nM.
`Cc1cc(N[C@H](CCCCNCc2ccc(Cl)cc2)C(=O)NO)cc(C)c1F` gave a Ki of 1.1 nM.
Compound `CO[C@H](C[C@H](CCN1CCN(Cc2ccccc2)CC1)C(=O)NO)c1ccc(F)cc1` has a Ki of 115 nM.
`CO[C@H](C[C@H](CCN1CCCC(CO)C1)C(=O)NO)c1ccc(F)cc1` (stereo partly specified) showed a Ki of 99 nM.
For `CO[C@H](C[C@H](CCN1CCCCC1)C(=O)NO)c1ccc(F)cc1`, the Ki was 230 nM.
`CO[C@H](C[C@H](CCN1CCN(CCc2ccccc2)CC1)C(=O)NO)c1ccc(F)cc1` gave a Ki of 118 nM.
For `CO[C@H](C[C@H](CCN(C)CCCc1ccccc1)C(=O)NO)c1ccc(F)cc1`, the Ki was 42 nM.
`CO[C@H](C[C@H](CCN1CCOCC1)C(=O)NO)c1ccc(F)cc1` gave a Ki of 350 nM.
Work on `Cc1cc(N[C@H](CCCCNCc2ccc(C(C)(C)C)cc2)C(=O)NO)cc(C)c1F` yielded a Ki of 1.4 nM.
In the case of `Cc1cc(C(=O)NCCCC[C@@H](Nc2cc(C)c(F)c(C)c2)C(=O)NO)ccc1F`, the Ki is reported as 7.3 nM.
`CO[C@H](C[C@H](CCN(C)C)C(=O)NO)c1ccc(F)cc1` showed a Ki of 96 nM.
Compound `CO[C@H](C[C@H](CCN(C)Cc1ccc(-c2ccc(F)c(C)c2)cc1)C(=O)NO)c1ccc(F)cc1` has a Ki of 135 nM.
With `Cc1cc(N[C@H](CCCCNCc2ccccc2F)C(=O)NO)cc(C)c1F` the Ki was 0.69 nM.
Work on `Cc1cc(NC(=O)NCCCC[C@@H](Nc2cc(C)c(F)c(C)c2)C(=O)NO)ccc1F` yielded a Ki of 9.3 nM.
`Cc1ccc(CNCCCC[C@@H](Nc2cc(C)c(F)c(C)c2)C(=O)NO)cc1` showed a Ki of 0.41 nM.
Work on `Cc1cc(N[C@H](CCCCNCCCc2ccc(F)cc2)C(=O)NO)cc(C)c1F` yielded a Ki of 1.3 nM.
`CO[C@H](C[C@H](CCN1CCCC(Cc2ccc(F)cc2)C1)C(=O)NO)c1ccc(F)cc1` (stereo partly specified) showed a Ki of 33 nM.
In the case of `COc1ccc(CNCCCC[C@@H](Nc2cc(C)c(F)c(C)c2)C(=O)NO)cc1`, the Ki is reported as 0.44 nM.
`CO[C@H](C[C@H](CCN1CCNCC1)C(=O)NO)c1ccc(F)cc1` gave a Ki of 90 nM.
Compound `Cc1cc(N[C@H](CCCCN)C(=O)NO)cc(C)c1F` has a Ki of 8.2 nM.
For `Cc1cc(N[C@H](CCCCNCc2ccc(C(F)(F)F)cc2)C(=O)NO)cc(C)c1F`, the Ki was 0.47 nM.
In the case of `Cc1cc(N[C@H](CCCCNCc2cccc(F)c2)C(=O)NO)cc(C)c1F`, the Ki is reported as 0.85 nM.
With `Cc1cc(N[C@H](CCCCNCc2ccc([N+](=O)[O-])cc2)C(=O)NO)cc(C)c1F` the Ki was 0.3 nM.
`CO[C@H](C[C@H](CCN1CCN(c2ccccc2)CC1)C(=O)NO)c1ccc(F)cc1` showed a Ki of 151 nM.

Test system: Rattus norvegicus
Assay: Inhibition of lethal factor-induced toxicity in Fischer 344 rat assessed as increase in median survival time at 5 mg/kg, iv relative to control
Type: functional, organism-based
Parameters: dose 5 mg/kg
Conditions: not given
In the case of `Cc1cc(CNCCCC[C@@H](Nc2cc(C)c(F)c(C)c2)C(=O)NO)ccc1F`, the inhibition is reported as “Active”.

Test system: not listed separately
Assay: Lipophilicity, log D of the compound at pH 7.4
Type: physicochemical
Conditions: buffer
`Cc1cc(S(=O)(=O)NCCCC[C@@H](Nc2cc(C)c(F)c(C)c2)C(=O)NO)ccc1F` gave a logD of less than 3.
Compound `Cc1cc(N[C@H](CCCCNCc2ccc(Cl)cc2)C(=O)NO)cc(C)c1F` has a logD of less than 3.
For `CO[C@H](C[C@H](CCN1CCCC(CO)C1)C(=O)NO)c1ccc(F)cc1` (stereo partly specified), the logD was less than 3.
In the case of `CO[C@H](C[C@H](CCN(C)CCCc1ccccc1)C(=O)NO)c1ccc(F)cc1`, the logD is reported as less than 3.
`Cc1cc(N[C@H](CCCCNCc2ccc(F)cc2)C(=O)NO)cc(C)c1F` gave a logD of less than 3.
In the case of `Cc1cc(N[C@H](CCCCNCc2ccc(C(C)(C)C)cc2)C(=O)NO)cc(C)c1F`, the logD is reported as less than 3.
In the case of `Cc1cc(C(=O)NCCCC[C@@H](Nc2cc(C)c(F)c(C)c2)C(=O)NO)ccc1F`, the logD is reported as less than 3.
`CO[C@H](C[C@H](CCN(C)C)C(=O)NO)c1ccc(F)cc1` gave a logD of less than 3.
With `Cc1cc(N[C@H](CCCCNCCc2ccc(F)cc2)C(=O)NO)cc(C)c1F` the logD was less than 3.
Compound `Cc1cc(N[C@H](CCCCNCc2ccccc2F)C(=O)NO)cc(C)c1F` has a logD of less than 3.
`Cc1cc(NC(=O)NCCCC[C@@H](Nc2cc(C)c(F)c(C)c2)C(=O)NO)ccc1F` showed a logD of less than 3.
In the case of `Cc1ccc(CNCCCC[C@@H](Nc2cc(C)c(F)c(C)c2)C(=O)NO)cc1`, the logD is reported as less than 3.
`Cc1cc(N[C@H](CCCCNCCCc2ccc(F)cc2)C(=O)NO)cc(C)c1F` showed a logD of less than 3.
`CO[C@H](C[C@H](CCN1CCCC(Cc2ccc(F)cc2)C1)C(=O)NO)c1ccc(F)cc1` (stereo partly specified) gave a logD of less than 3.
With `COc1ccc(CNCCCC[C@@H](Nc2cc(C)c(F)c(C)c2)C(=O)NO)cc1` the logD was less than 3.
Work on `CO[C@H](C[C@H](CCN1CCNCC1)C(=O)NO)c1ccc(F)cc1` yielded a logD of less than 3.
For `Cc1cc(CNCCCC[C@@H](Nc2cc(C)c(F)c(C)c2)C(=O)NO)ccc1F`, the logD was less than 3.
With `Cc1cc(N[C@H](CCCCN)C(=O)NO)cc(C)c1F` the logD was less than 3.
`Cc1cc(N[C@H](CCCCNCc2ccc(C(F)(F)F)cc2)C(=O)NO)cc(C)c1F` showed a logD of less than 3.
`Cc1cc(N[C@H](CCCCNCc2cccc(F)c2)C(=O)NO)cc(C)c1F` gave a logD of less than 3.
With `Cc1cc(N[C@H](CCCCNCc2ccc([N+](=O)[O-])cc2)C(=O)NO)cc(C)c1F` the logD was less than 3.
Compound `CO[C@H](C[C@H](CCN(C)CCCc1ccc(F)c(C)c1)C(=O)NO)c1ccc(F)cc1` has a logD of less than 3.

Test system: not listed separately
Assay: Solubility of the compound in 50% DNSO/PBS
Type: physicochemical
Conditions: 50% DMSO/PBS
With `Cc1cc(S(=O)(=O)NCCCC[C@@H](Nc2cc(C)c(F)c(C)c2)C(=O)NO)ccc1F` the solubility was greater than 5 µg/mL.
`Cc1cc(N[C@H](CCCCNCc2ccc(Cl)cc2)C(=O)NO)cc(C)c1F` gave a solubility greater than 5 µg/mL.
Compound `CO[C@H](C[C@H](CCN1CCCC(CO)C1)C(=O)NO)c1ccc(F)cc1` (stereo partly specified) has a solubility greater than 5 µg/mL.
`CO[C@H](C[C@H](CCN(C)CCCc1ccccc1)C(=O)NO)c1ccc(F)cc1` gave a solubility greater than 5 µg/mL.
For `Cc1cc(N[C@H](CCCCNCc2ccc(F)cc2)C(=O)NO)cc(C)c1F`, the solubility was greater than 5 µg/mL.
`Cc1cc(N[C@H](CCCCNCc2ccc(C(C)(C)C)cc2)C(=O)NO)cc(C)c1F` showed a solubility greater than 5 µg/mL.
Work on `Cc1cc(C(=O)NCCCC[C@@H](Nc2cc(C)c(F)c(C)c2)C(=O)NO)ccc1F` yielded a solubility greater than 5 µg/mL.
Work on `CO[C@H](C[C@H](CCN(C)C)C(=O)NO)c1ccc(F)cc1` yielded a solubility greater than 5 µg/mL.
Compound `Cc1cc(N[C@H](CCCCNCCc2ccc(F)cc2)C(=O)NO)cc(C)c1F` has a solubility greater than 5 µg/mL.
In the case of `Cc1cc(N[C@H](CCCCNCc2ccccc2F)C(=O)NO)cc(C)c1F`, the solubility is reported as greater than 5 µg/mL.
For `Cc1cc(NC(=O)NCCCC[C@@H](Nc2cc(C)c(F)c(C)c2)C(=O)NO)ccc1F`, the solubility was greater than 5 µg/mL.
With `Cc1ccc(CNCCCC[C@@H](Nc2cc(C)c(F)c(C)c2)C(=O)NO)cc1` the solubility was greater than 5 µg/mL.
With `Cc1cc(N[C@H](CCCCNCCCc2ccc(F)cc2)C(=O)NO)cc(C)c1F` the solubility was greater than 5 µg/mL.
`CO[C@H](C[C@H](CCN1CCCC(Cc2ccc(F)cc2)C1)C(=O)NO)c1ccc(F)cc1` (stereo partly specified) showed a solubility greater than 5 µg/mL.
`COc1ccc(CNCCCC[C@@H](Nc2cc(C)c(F)c(C)c2)C(=O)NO)cc1` showed a solubility greater than 5 µg/mL.
For `CO[C@H](C[C@H](CCN1CCNCC1)C(=O)NO)c1ccc(F)cc1`, the solubility was greater than 5 µg/mL.
For `Cc1cc(CNCCCC[C@@H](Nc2cc(C)c(F)c(C)c2)C(=O)NO)ccc1F`, the solubility was greater than 5 µg/mL.
Compound `Cc1cc(N[C@H](CCCCN)C(=O)NO)cc(C)c1F` has a solubility greater than 5 µg/mL.
With `Cc1cc(N[C@H](CCCCNCc2ccc(C(F)(F)F)cc2)C(=O)NO)cc(C)c1F` the solubility was greater than 5 µg/mL.
In the case of `Cc1cc(N[C@H](CCCCNCc2cccc(F)c2)C(=O)NO)cc(C)c1F`, the solubility is reported as greater than 5 µg/mL.
Work on `Cc1cc(N[C@H](CCCCNCc2ccc([N+](=O)[O-])cc2)C(=O)NO)cc(C)c1F` yielded a solubility greater than 5 µg/mL.
In the case of `CO[C@H](C[C@H](CCN(C)CCCc1ccc(F)c(C)c1)C(=O)NO)c1ccc(F)cc1`, the solubility is reported as greater than 5 µg/mL.

Test system: Rattus norvegicus
Assay: Inhibition of lethal factor-induced toxicity in Fischer 344 rat assessed as increase in median survival time at 2.5 mg/kg, iv relative to control
Type: functional, organism-based
Parameters: dose 2.5 mg/kg
Conditions: not given
In the case of `Cc1cc(CNCCCC[C@@H](Nc2cc(C)c(F)c(C)c2)C(=O)NO)ccc1F`, the inhibition is reported as “Active”.
